Measured values taken from ChEMBL document CHEMBL1949509, “Fluorinated dual antithrombotic compounds based on 1,4-benzoxazine scaffold” (Eur J Med Chem, 2012).

Tests used:
[1] = molecular target: Integrin alpha-IIb/beta-3 (Homo sapiens, UniProt P05106+P08514); assay: Displacement of biotinylated fibrinogen from human alpha2b-beta3 receptor after 2 hrs by chemiluminescence assay; format: protein-complex assay
Integrin alpha-V/beta-3 = Integrin alpha-V/beta-3 (Homo sapiens, UniProt P05106+P06756); assay: Displacement of biotinylated fibrinogen from human […] receptor after 2 hrs by chemiluminescence assay; format: protein-complex assay
Chain of Integrin alpha-V/beta-3 (P05106 27-788 limits assumed): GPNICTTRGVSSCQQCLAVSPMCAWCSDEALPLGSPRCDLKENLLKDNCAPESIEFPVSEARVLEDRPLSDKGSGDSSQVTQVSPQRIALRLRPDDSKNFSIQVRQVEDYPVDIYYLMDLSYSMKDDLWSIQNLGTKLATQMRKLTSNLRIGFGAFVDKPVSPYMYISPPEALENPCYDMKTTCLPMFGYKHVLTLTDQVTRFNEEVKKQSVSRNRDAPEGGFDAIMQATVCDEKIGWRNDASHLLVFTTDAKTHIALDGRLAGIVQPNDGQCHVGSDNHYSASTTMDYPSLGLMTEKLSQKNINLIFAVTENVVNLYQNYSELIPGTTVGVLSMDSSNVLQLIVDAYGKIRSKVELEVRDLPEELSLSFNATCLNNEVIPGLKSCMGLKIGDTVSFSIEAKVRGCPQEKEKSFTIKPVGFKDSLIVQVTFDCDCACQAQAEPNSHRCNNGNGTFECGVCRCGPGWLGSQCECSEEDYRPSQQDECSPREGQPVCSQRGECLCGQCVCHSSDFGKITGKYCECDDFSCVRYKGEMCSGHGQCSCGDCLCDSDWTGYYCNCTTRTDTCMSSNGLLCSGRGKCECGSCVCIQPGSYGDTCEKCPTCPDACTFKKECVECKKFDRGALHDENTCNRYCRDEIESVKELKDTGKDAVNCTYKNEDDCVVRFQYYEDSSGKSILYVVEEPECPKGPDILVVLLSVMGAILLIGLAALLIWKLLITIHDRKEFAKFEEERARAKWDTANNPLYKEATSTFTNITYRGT
Chain of Integrin alpha-V/beta-3 (P06756 31-889 limits assumed): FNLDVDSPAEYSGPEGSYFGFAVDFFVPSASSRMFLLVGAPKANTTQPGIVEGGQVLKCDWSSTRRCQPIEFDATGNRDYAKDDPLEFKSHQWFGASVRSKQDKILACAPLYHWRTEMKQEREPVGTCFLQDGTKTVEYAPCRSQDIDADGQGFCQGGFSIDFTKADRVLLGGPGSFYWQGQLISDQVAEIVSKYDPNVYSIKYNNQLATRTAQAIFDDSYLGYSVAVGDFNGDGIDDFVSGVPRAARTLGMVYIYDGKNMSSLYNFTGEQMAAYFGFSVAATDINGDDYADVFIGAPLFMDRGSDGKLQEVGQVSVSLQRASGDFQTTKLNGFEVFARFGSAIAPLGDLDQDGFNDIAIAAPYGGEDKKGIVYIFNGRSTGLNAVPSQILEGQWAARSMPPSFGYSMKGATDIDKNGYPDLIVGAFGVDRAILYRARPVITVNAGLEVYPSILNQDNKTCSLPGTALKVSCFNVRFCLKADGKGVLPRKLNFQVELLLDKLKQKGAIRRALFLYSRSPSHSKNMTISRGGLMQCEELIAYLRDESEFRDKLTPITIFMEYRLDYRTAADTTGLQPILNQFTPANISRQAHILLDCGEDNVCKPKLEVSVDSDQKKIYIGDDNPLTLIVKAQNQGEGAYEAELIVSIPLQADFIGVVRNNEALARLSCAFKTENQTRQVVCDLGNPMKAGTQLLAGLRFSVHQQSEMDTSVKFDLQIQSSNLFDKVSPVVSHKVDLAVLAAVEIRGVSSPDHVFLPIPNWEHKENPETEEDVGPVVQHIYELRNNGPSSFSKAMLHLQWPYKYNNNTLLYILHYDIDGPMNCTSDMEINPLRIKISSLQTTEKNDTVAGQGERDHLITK
Chain of Integrin alpha-V/beta-3 (P06756 891-1048 limits assumed): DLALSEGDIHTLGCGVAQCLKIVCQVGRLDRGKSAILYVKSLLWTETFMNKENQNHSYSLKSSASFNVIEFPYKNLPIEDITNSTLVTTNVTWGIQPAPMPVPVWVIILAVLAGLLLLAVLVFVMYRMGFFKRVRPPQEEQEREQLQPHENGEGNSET

Coagulation factor X = Coagulation factor X (Homo sapiens, UniProt P00742); assay: Inhibition of factor 10a using S-2222 as substrate preincubated for 15 mins prior substrate addition measured for every 10 secs by spectrophotometry
Chain of Coagulation factor X (P00742 41-179 limits assumed): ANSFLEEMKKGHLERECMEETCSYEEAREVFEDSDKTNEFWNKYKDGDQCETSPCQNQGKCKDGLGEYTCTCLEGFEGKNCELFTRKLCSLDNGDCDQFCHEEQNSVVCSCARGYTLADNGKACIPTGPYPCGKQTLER
Chain of Coagulation factor X (P00742 235-488 limits assumed): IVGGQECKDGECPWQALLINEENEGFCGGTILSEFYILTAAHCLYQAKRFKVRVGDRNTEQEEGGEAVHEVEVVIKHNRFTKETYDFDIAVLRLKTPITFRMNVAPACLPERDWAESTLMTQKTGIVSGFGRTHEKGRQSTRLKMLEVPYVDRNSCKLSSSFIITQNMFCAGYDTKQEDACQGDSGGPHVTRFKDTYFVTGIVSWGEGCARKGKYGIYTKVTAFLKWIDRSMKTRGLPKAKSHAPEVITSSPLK
Summary of the method: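 Amidolytic chromogenic assay. Factor Xa at 1 mBAEEE/mL final with S-2222 at […] final. Inhibitor at three concentrations, diluted from 10 mmol/L DMSO stock, preincubated with enzyme in HBSA buffer for 15 min at 25 °C. A405 read every 10 s. Run in triplicate. Ki by Cheng–Prusoff from initial linear rates, averaged over concentration combinations.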

Prothrombin = Prothrombin (Homo sapiens, UniProt P00734)
[2] = Selectivity ratio of Ki for factor 10a to Ki for thrombin
Summary of the method: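 Factor Xa at 1 mBAEEE/mL with S-2222 at 100 and 200; thrombin at 0.5 NIH E/mL with S-2238 at […]. Triplicates, three inhibitor concentrations.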

[3] = Selectivity ratio of Ki for trypsin to Ki for thrombin
Summary of the method: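 Trypsin at 0.5 nkat/mL with S-2222 at 50 and 100; thrombin at 0.5 NIH E/mL with S-2238 at […]. Triplicates, three inhibitor concentrations.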

Chain of Integrin alpha-IIb/beta-3 (P05106 27-788 limits assumed): as the sequence (P05106 27-788 limits assumed) above
Chain of Integrin alpha-IIb/beta-3 (P08514 32-887 limits assumed): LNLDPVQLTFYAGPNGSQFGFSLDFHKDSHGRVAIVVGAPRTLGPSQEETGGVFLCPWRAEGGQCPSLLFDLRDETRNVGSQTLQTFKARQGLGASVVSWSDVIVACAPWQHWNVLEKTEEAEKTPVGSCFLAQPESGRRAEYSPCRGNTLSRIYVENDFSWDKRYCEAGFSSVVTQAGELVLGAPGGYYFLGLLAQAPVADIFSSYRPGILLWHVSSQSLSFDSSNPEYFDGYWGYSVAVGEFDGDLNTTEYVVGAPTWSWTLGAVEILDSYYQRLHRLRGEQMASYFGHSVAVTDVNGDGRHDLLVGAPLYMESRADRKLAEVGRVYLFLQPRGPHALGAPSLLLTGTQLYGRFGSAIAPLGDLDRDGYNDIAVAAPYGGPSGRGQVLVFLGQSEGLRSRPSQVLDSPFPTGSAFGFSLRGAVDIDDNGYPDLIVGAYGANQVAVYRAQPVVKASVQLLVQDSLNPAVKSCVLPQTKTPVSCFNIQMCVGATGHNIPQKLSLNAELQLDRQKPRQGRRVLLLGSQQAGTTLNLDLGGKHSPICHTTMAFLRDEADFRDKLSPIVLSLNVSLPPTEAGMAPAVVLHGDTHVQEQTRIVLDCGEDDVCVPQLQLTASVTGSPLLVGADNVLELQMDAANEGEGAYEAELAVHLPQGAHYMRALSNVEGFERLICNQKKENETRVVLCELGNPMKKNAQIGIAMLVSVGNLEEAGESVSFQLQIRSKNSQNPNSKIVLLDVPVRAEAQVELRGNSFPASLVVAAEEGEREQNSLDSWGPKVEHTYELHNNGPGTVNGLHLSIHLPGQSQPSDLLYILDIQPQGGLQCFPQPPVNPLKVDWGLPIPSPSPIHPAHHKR
Chain of Integrin alpha-IIb/beta-3 (P08514 891-1039 limits assumed): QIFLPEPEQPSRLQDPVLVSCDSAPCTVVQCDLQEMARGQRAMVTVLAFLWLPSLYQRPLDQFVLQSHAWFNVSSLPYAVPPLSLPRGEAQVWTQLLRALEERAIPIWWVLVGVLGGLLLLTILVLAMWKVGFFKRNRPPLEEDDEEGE

| Compound | IC50 [1] [µM] | IC50 (Integrin alpha-V/beta-3) [µM] | Ki (Coagulation factor X) [µM] | Ki (Prothrombin) [µM] | Ratio Ki [2] | Ratio Ki [3] |
| --- | --- | --- | --- | --- | --- | --- |
| CCOC(=O)CN(Cc1ccccc1)c1ccc2c(c1)N(C)CC(C)(COc1ccc(C(=N)N)cc1)O2 (configuration not stated) | 54 | > 100 | – | – | – | – |
| CN1CC(C)(COc2ccc(C(=N)N)cc2)Oc2ccc(N(Cc3cc(F)cc(F)c3)C(=O)C(=O)O)cc21 (configuration not stated) | 3.4 | > 100 | 14 | – | – | – |
| CCOC(=O)CN(Cc1ccc(F)cc1)c1ccc2c(c1)OC(C)(COc1ccc(C(=N)N)cc1)CN2C (configuration not stated) | > 100 | > 100 | 1.6 | 0.36 | – | – |
| CCOC(=O)CN(Cc1cc(F)cc(F)c1)c1ccc2c(c1)OC(C)(COc1ccc(C(=N)N)cc1)CN2C (configuration not stated) | > 100 | > 100 | 15 | – | – | – |
| CCOC(=O)C(=O)N(Cc1ccccc1)c1ccc2c(c1)N(C)CC(C)(COc1ccc(C(=N)N)cc1)O2 (configuration not stated) | 49 | > 100 | – | – | – | – |
| CN1CC(C)(COc2ccc(C(=N)N)cc2)Oc2ccc(N(CC(=O)O)Cc3ccc(F)c(F)c3)cc21 (configuration not stated) | 1.1 | > 100 | 6.5 | 0.33 | 20 | 1.7 |
| CN1CC(C)(COc2ccc(C(=N)N)cc2)Oc2cc(N(Cc3cccc(F)c3)C(=O)C(=O)O)ccc21 (configuration not stated) | 33 | > 100 | 4.1 | – | – | – |
| CN1CC(C)(COc2ccc(C(=N)N)cc2)Oc2ccc(N(Cc3ccc(F)c(F)c3)C(=O)C(=O)O)cc21 (configuration not stated) | 2.5 | > 100 | 14 | – | – | – |
| CN1CC(C)(COc2ccc(C(=N)N)cc2)Oc2cc(N(Cc3ccc(F)c(F)c3)C(=O)C(=O)O)ccc21 (configuration not stated) | 31 | > 100 | 3.6 | – | – | – |
| CN1CC(C)(COc2ccc(C(=N)N)cc2)Oc2cc(N(Cc3ccccc3)C(=O)C(=O)O)ccc21 (configuration not stated) | 39 | > 100 | – | – | – | – |
| CN1CC(C)(COc2ccc(C(=N)N)cc2)Oc2cc(N(Cc3cc(F)cc(F)c3)C(=O)C(=O)O)ccc21 (configuration not stated) | 31 | > 100 | 1.6 | – | – | – |
| CCOC(=O)C(=O)N(Cc1cc(F)cc(F)c1)c1ccc2c(c1)OC(C)(COc1ccc(C(=N)N)cc1)CN2C (configuration not stated) | > 100 | > 100 | 0.79 | 0.018 | – | – |
| CCOC(=O)C(=O)N(Cc1cccc(F)c1)c1ccc2c(c1)N(C)CC(C)(COc1ccc(C(=N)N)cc1)O2 (configuration not stated) | > 100 | > 100 | 4.9 | – | – | – |
| CN1CC(C)(COc2ccc(C(=N)N)cc2)Oc2cc(N(CC(=O)O)Cc3ccc(F)cc3)ccc21 (configuration not stated) | 49 | > 100 | 5.6 | 0.24 | – | – |
| CCOC(=O)CN(Cc1ccc(F)cc1)c1ccc2c(c1)N(C)CC(C)(COc1ccc(C(=N)N)cc1)O2 (configuration not stated) | > 100 | > 100 | 6.66 | 0.72 | – | – |
| CN1CC(C)(COc2ccc(C(=N)N)cc2)Oc2ccc(N(Cc3ccccc3)C(=O)C(=O)O)cc21 (configuration not stated) | 2.8 | > 100 | – | – | – | – |
| CN1CC(C)(COc2ccc(C(=N)N)cc2)Oc2cc(N(CC(=O)O)Cc3cccc(F)c3)ccc21 (configuration not stated) | 60 | > 100 | 6.6 | 0.32 | – | 5 |
| CCOC(=O)C(=O)N(Cc1cccc(F)c1)c1ccc2c(c1)OC(C)(COc1ccc(C(=N)N)cc1)CN2C (configuration not stated) | > 100 | > 100 | 1.6 | 0.019 | – | – |
| CN1CC(C)(COc2ccc(C(=N)N)cc2)Oc2cc(N(Cc3ccc(F)cc3)C(=O)C(=O)O)ccc21 (configuration not stated) | 34 | > 100 | 7.7 | – | – | – |

| Compound | IC50 [1] [µM] | IC50 (Integrin alpha-V/beta-3) [µM] | Ki (Coagulation factor X) [µM] | Ki (Prothrombin) [µM] | Ratio Ki [2] | Ratio Ki [3] |
| --- | --- | --- | --- | --- | --- | --- |
| CCOC(=O)C(=O)N(Cc1ccccc1)c1ccc2c(c1)OC(C)(COc1ccc(C(=N)N)cc1)CN2C (configuration not stated) | 52 | > 100 | – | – | – | – |
| CN1CC(C)(COc2ccc(C(=N)N)cc2)Oc2ccc(N(CC(=O)O)Cc3cc(F)cc(F)c3)cc21 (configuration not stated) | 2.5 | > 100 | 9.8 | 0.76 | – | – |
| CN1CC(C)(COc2ccc(C(=N)N)cc2)Oc2ccc(N(Cc3cccc(F)c3)C(=O)C(=O)O)cc21 (configuration not stated) | 2.2 | > 100 | 18 | – | – | – |
| CCOC(=O)CN(Cc1cccc(F)c1)c1ccc2c(c1)OC(C)(COc1ccc(C(=N)N)cc1)CN2C (configuration not stated) | > 100 | > 100 | 1.2 | – | – | – |
| CN1CC(C)(COc2ccc(C(=N)N)cc2)Oc2cc(N(CC(=O)O)Cc3cc(F)cc(F)c3)ccc21 (configuration not stated) | 45 | > 100 | 4 | 0.2 | 20 | 6.5 |
| CN1CC(C)(COc2ccc(C(=N)N)cc2)Oc2ccc(N(CC(=O)O)Cc3ccc(F)cc3)cc21 (configuration not stated) | 2 | > 100 | 7.7 | 0.75 | – | – |
| CCOC(=O)CN(Cc1ccccc1)c1ccc2c(c1)OC(C)(COc1ccc(C(=N)N)cc1)CN2C (configuration not stated) | 28 | > 100 | – | 0.32 | – | – |
| CN1CC(C)(COc2ccc(C(=N)N)cc2)Oc2cc(N(CC(=O)O)Cc3ccc(F)c(F)c3)ccc21 (configuration not stated) | 80 | > 100 | 4.4 | 0.81 | 5.4 | 1.6 |
| CCOC(=O)CN(Cc1cccc(F)c1)c1ccc2c(c1)N(C)CC(C)(COc1ccc(C(=N)N)cc1)O2 (configuration not stated) | > 100 | > 100 | 6.8 | 0.8 | – | – |
| CCOC(=O)CN(Cc1ccc(F)c(F)c1)c1ccc2c(c1)OC(C)(COc1ccc(C(=N)N)cc1)CN2C (configuration not stated) | > 100 | > 100 | 1.5 | – | – | – |
| CCOC(=O)C(=O)N(Cc1ccc(F)c(F)c1)c1ccc2c(c1)OC(C)(COc1ccc(C(=N)N)cc1)CN2C (configuration not stated) | > 100 | > 100 | 1.6 | 0.028 | – | – |
| CN1CC(C)(COc2ccc(C(=N)N)cc2)Oc2ccc(N(CC(=O)O)Cc3cccc(F)c3)cc21 (configuration not stated) | 1.5 | > 100 | 7.6 | 0.67 | – | – |
| CCOC(=O)CN(Cc1ccc(F)c(F)c1)c1ccc2c(c1)N(C)CC(C)(COc1ccc(C(=N)N)cc1)O2 (configuration not stated) | > 100 | > 100 | 8 | 0.83 | – | – |
| CCOC(=O)CN(Cc1cc(F)cc(F)c1)c1ccc2c(c1)N(C)CC(C)(COc1ccc(C(=N)N)cc1)O2 (configuration not stated) | > 100 | > 100 | 9.8 | – | – | – |
| CCOC(=O)C(=O)N(Cc1cc(F)cc(F)c1)c1ccc2c(c1)N(C)CC(C)(COc1ccc(C(=N)N)cc1)O2 (configuration not stated) | > 100 | > 100 | 6 | – | – | – |
| CCOC(=O)C(=O)N(Cc1ccc(F)cc1)c1ccc2c(c1)OC(C)(COc1ccc(C(=N)N)cc1)CN2C (configuration not stated) | > 100 | > 100 | 2.83 | 0.023 | – | – |
| CCOC(=O)C(=O)N(Cc1ccc(F)cc1)c1ccc2c(c1)N(C)CC(C)(COc1ccc(C(=N)N)cc1)O2 (configuration not stated) | > 10 | > 100 | 5.49 | – | – | – |
| CN1CC(C)(COc2ccc(C(=N)N)cc2)Oc2ccc(N(Cc3ccc(F)cc3)C(=O)C(=O)O)cc21 (configuration not stated) | 1.8 | > 100 | 16.3 | – | – | – |
| CCOC(=O)C(=O)N(Cc1ccc(F)c(F)c1)c1ccc2c(c1)N(C)CC(C)(COc1ccc(C(=N)N)cc1)O2 (configuration not stated) | > 100 | > 100 | 4.7 | – | – | – |
